{"data": "Measured values from different studies", "mode": "inhibitor", "rep main protease": "Replicase polyprotein 1ab, main protease (rep, Severe acute respiratory syndrome coronavirus 2, UniProt P0DTD1)", "rep methyltransferase": "Replicase polyprotein 1ab, methyltransferase (rep, Severe acute respiratory syndrome coronavirus 2, UniProt P0DTD1)", "rep papain-like protease": "Replicase polyprotein 1ab, papain-like protease (rep, Severe acute respiratory syndrome coronavirus 2, UniProt P0DTD1)"}
{"SMILES": "c1ccc([Se][Se]c2ccccc2)cc1", "target": "rep main protease", "read-out": "enzyme activity", "method": "FRET", "IC50 [µM]": 1.33}
{"SMILES": "Cc1c(O)cccc1C(=O)N[C@@H](CSc1ccccc1)[C@H](O)CN1C[C@H]2CCCC[C@H]2C[C@H]1C(=O)NC(C)(C)C", "target": "rep main protease", "read-out": "enzyme activity in cells", "IC50 [µM]": "> 10"}
{"SMILES": "CC(Cc1ccc(O)c(O)c1)C(C)Cc1ccc(O)c(O)c1 (centres unmarked)", "target": "rep methyltransferase", "read-out": "enzyme activity", "IC50 [µM]": 10.3}
{"SMILES": "Cc1nocc1C(=O)N1Cc2ccccc2[C@@H](CNC(=O)c2cncc3ccc(F)cc23)C1", "target": "rep main protease", "read-out": "enzyme activity", "IC50 [µM]": 56.8}
{"SMILES": "O=C(NCCCNc1nc(Nc2cccc(NC(=O)N3CCCC3)c2)ncc1I)c1cccs1", "target": "rep main protease", "read-out": "enzyme activity", "IC50 [µM]": 8.7}
{"SMILES": "CCOc1nc2cccc(C(=O)O)c2n1Cc1ccc(-c2ccccc2-c2nnn[nH]2)cc1", "target": "rep main protease", "read-out": "enzyme activity", "IC50 [µM]": "> 240"}
{"SMILES": "O=C1c2ccccc2NC(c2cc(Br)ccc2O)N1N=Cc1cc(Br)ccc1O (centres unmarked)", "target": "rep main protease", "read-out": "enzyme activity in cells", "IC50 [µM]": "> 40"}
{"SMILES": "COCCn1c2c([n+](Cc3cnccn3)c1C)C(=O)c1ccccc1C2=O", "target": "rep papain-like protease", "read-out": "enzyme activity", "method": "FRET", "pH": "pH 7.5", "IC50 [µM]": 20.2}
{"SMILES": "Cc1nn(-c2ccc(Cl)cc2)c2c1C(c1ccc(Cl)c(Cl)c1)C(C#N)=C(N)O2 (centres unmarked)", "target": "rep main protease", "read-out": "enzyme activity", "IC50 [µM]": 100}
{"SMILES": "CCCCCC/C=C\\CCCCCCCCCc1cc(O)cc(O)c1", "target": "rep main protease", "read-out": "enzyme activity", "setting": "with preincubation", "IC50 [µM]": "> 100"}
{"SMILES": "COC(=O)C1=C(C(=O)OC)C(c2ccc(Cl)cc2)c2sc(=O)[nH]c2S1 (centres unmarked)", "target": "rep methyltransferase", "read-out": "enzyme activity", "IC50 [µM]": 74.9}
{"SMILES": "CC[C@]12C=CCN3CC[C@@]4(c5cc([C@@]6(C(=O)OC)C[C@@H]7C[C@@H](C(C)(F)F)C[N@](CCc8c6[nH]c6ccccc86)C7)c(OC)cc5N(C)[C@H]4[C@@](O)(C(=O)OC)[C@@H]1OC(C)=O)[C@@H]32", "target": "rep main protease", "read-out": "enzyme activity", "IC50 [µM]": "> 20"}
{"SMILES": "CC(C)C[C@H](NC(=O)[C@@H](NC(=O)OCc1ccccc1)C(C)(C)C)C(=O)N(C)N(C#N)CCC(N)=O", "target": "rep main protease", "read-out": "enzyme activity", "IC50 [µM]": 0.775}
{"SMILES": "CCCCCCCCOc1ccccc1C(=O)Nc1ccc(C(=O)OCC[N+](C)(CC)CC)cc1", "target": "rep methyltransferase", "read-out": "enzyme activity", "IC50 [µM]": 39.3}
{"SMILES": "COc1cc(C[C@@H](C)[C@@H](C)Cc2ccc(O)c(OC)c2)ccc1O", "target": "rep papain-like protease", "read-out": "enzyme activity", "method": "FRET", "IC50 [µM]": 4.24}
{"SMILES": "CN1Cc2ccccc2[C@@H]2c3cccc4[nH]cc(c34)C[C@H]21", "target": "rep main protease", "read-out": "enzyme activity", "IC50 [µM]": "> 20"}
{"SMILES": "c1ccc(-c2nc(N3CCOCC3)[s+]n2-c2ccccc2)cc1", "target": "rep main protease", "read-out": "enzyme activity", "IC50 [µM]": 0.328}
{"SMILES": "CCOC(=O)c1c(NC(=O)c2ccc3c(c2)CC(c2ccccc2)OC3=O)sc(C)c1C (centres unmarked)", "target": "rep methyltransferase", "read-out": "enzyme activity", "IC50 [µM]": 47.9}
{"SMILES": "Cc1ccc2[nH]ncc2c1C(=O)NC[C@H]1Cc2ccccc2CN1C(=O)C[C@H](C)c1ccco1", "target": "rep main protease", "read-out": "enzyme activity", "IC50 [µM]": 56.9}
{"SMILES": "CN(C)[C@@H]1C(O)=C(C(N)=O)C(=O)[C@@]2(O)C(O)=C3C(=O)c4c(O)cccc4[C@@](C)(O)[C@H]3[C@H](O)[C@@H]12", "target": "rep main protease", "read-out": "enzyme activity in cells", "IC50 [µM]": "> 60"}
{"SMILES": "C=C(c1ccc(C(=O)O)cc1)c1cc2c(cc1C)C(C)(C)CCC2(C)C", "target": "rep main protease", "read-out": "enzyme activity in cells", "IC50 [µM]": 20}
{"SMILES": "Oc1ccc(O)cc1", "target": "rep methyltransferase", "read-out": "enzyme activity", "IC50 [µM]": 12.2}
{"SMILES": "Oc1cc(O)c2c(c1)O[C@H](c1ccc(O)c(O)c1)[C@H](O)C2", "target": "rep main protease", "read-out": "enzyme activity", "IC50 [µM]": 0.05}
{"SMILES": "O=c1oc2c(cc1O)oc(=O)c1cc(O)c(O)c(O)c12", "target": "rep methyltransferase", "read-out": "enzyme activity", "IC50 [µM]": 24.1}
{"SMILES": "Sc1ncnc2nc[nH]c12", "target": "rep papain-like protease", "read-out": "enzyme activity", "method": "FRET", "pH": "pH 7.5", "IC50 [µM]": "> 60"}
{"SMILES": "CCn1c(-c2nonc2N)nc2cnc(Oc3cccc(NC(=O)c4ccc(OCCN5CCOCC5)cc4)c3)cc21", "target": "rep main protease", "read-out": "enzyme activity", "IC50 [µM]": "> 20"}
{"SMILES": "COC(=O)C1=C(C)NC(C)=C(C(=O)OCCN2CCN(C(c3ccccc3)c3ccccc3)CC2)C1c1cccc([N+](=O)[O-])c1 (centres unmarked)", "target": "rep main protease", "read-out": "enzyme activity in cells", "IC50 [µM]": "> 10"}
{"SMILES": "CC(C)c1cccc(NC(=O)C2CC(=O)Nc3ccccc32)c1 (centres unmarked)", "target": "rep main protease", "read-out": "enzyme activity", "IC50 [µM]": 3.72}
{"SMILES": "[H]/N=C(\\N/C(=N/[H])NCCCCCCNC(=N)NC(=N)Nc1ccc(Cl)cc1)Nc1ccc(Cl)cc1", "target": "rep methyltransferase", "read-out": "enzyme activity", "IC50 [µM]": 43.7}
{"SMILES": "C[S+]([O-])CCCCN=C=S (centres unmarked)", "target": "rep main protease", "read-out": "enzyme activity", "IC50 [µM]": 5.5}
{"SMILES": "COc1cc(C[C@@H](C)[C@@H](C)Cc2cc(O)c(OC)c(OC)c2)cc(O)c1OC", "target": "rep papain-like protease", "read-out": "enzyme activity", "method": "FRET", "IC50 [µM]": 5.23}
{"SMILES": "CCOc1cc(C(Nc2cc(C)ccn2)c2ccc3cccnc3c2O)ccc1OC (centres unmarked)", "target": "rep main protease", "read-out": "enzyme activity", "IC50 [µM]": 0.27}
{"SMILES": "COc1ccc(O)c(C=NN2C(=O)c3ccccc3NC2c2cc(OC)ccc2O)c1 (centres unmarked)", "target": "rep main protease", "read-out": "enzyme activity in cells", "IC50 [µM]": 6.5}
{"SMILES": "CC(C)c1nnc(NC(=O)c2cccc(N3C(=O)c4ccccc4C3=O)c2)s1", "target": "rep methyltransferase", "read-out": "enzyme activity", "IC50 [µM]": 35.6}
{"SMILES": "S=C=NCc1ccccc1", "target": "rep main protease", "read-out": "enzyme activity", "IC50 [µM]": "> 20"}
